# From PMC4783179 (The Journal of comparative neurology, 2015)
# Read-outs that look alike come from different tables or passages of the source. Marks after values point to notes of the source that are not given here.
# How the values were obtained:
# adrenergic α1D = adrenergic α1D (Homo sapiens, UniProt P25100); experiment: NIMH PDSP binding affinity, human cloned receptor
# D3 subtype = D3 subtype (Homo sapiens, UniProt P35462); experiment: NIMH PDSP binding affinity, human cloned receptor; conditions: read-out: Affinity, D3 subtype
# Chain of D3 subtype (P35462 whole entry): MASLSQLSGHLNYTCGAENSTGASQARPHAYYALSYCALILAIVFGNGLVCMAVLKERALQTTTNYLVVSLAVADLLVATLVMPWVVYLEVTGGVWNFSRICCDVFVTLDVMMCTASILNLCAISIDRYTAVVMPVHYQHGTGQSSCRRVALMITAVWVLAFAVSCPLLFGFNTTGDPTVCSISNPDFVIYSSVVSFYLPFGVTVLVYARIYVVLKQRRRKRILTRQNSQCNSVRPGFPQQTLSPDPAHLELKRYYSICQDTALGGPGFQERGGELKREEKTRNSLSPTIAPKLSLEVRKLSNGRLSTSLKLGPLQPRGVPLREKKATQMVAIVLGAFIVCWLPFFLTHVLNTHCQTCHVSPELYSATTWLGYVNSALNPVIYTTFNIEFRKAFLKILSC
# 5-HT1A receptors [1] = conditions: cited from earlier work
# [2] = human plasma; ref Hillmer et al., 2014; cited from earlier work
# adrenergic α1A = adrenergic α1A (Homo sapiens, UniProt P35348); experiment: NIMH PDSP binding affinity, human cloned receptor
# Chain of adrenergic α1A (P35348 whole entry): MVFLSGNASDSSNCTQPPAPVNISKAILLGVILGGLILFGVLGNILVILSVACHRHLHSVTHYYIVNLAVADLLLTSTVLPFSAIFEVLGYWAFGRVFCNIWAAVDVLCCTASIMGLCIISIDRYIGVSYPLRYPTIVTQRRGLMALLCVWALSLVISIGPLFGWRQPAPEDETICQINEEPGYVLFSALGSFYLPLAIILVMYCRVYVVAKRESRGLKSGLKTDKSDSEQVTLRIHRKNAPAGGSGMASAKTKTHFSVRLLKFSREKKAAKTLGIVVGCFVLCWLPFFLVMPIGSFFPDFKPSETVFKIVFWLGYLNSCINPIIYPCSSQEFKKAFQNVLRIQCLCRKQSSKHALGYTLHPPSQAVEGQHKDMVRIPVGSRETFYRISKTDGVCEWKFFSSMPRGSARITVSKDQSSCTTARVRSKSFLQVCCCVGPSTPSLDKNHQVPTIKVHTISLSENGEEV
# [3] = target: serotonin 5-HT1A receptors; conditions: rat brain homogenates labeled with 3H-WAY 100635; ref Saigal et al., 2013; cited from earlier work
# 5-HT1A receptors [4] = target: T1, 5-HT1A receptors (Rattus norvegicus, UniProt P19327); experiment: In vitro autoradiography of 18F-Mefway, rat brain slices; assay type: binding
# T1 sequence (P19327 1-422): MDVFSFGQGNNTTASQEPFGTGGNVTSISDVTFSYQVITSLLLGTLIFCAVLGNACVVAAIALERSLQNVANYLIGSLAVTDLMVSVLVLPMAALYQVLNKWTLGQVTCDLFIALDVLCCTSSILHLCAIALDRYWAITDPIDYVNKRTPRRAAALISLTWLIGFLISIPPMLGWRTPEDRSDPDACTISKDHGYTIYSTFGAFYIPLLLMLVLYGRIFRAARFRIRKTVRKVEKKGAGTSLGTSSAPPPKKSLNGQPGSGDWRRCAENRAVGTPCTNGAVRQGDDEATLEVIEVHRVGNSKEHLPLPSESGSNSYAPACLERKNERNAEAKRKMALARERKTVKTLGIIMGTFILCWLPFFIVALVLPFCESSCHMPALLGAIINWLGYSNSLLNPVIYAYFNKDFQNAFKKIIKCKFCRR
# Procedure, shortened: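 Horizontal 10 µm slices covering hippocampus, frontal cortex, dorsal raphe and cerebellum. Sources: frozen brains of male BALB/c mice (25 g) or male Sprague-Dawley rats (250–300 g). Preincubated in 50 mM Tris-HCl pH 7.4 for 10 min at room temperature, then 37–185 kBq/mL tracer at 37 °C for 1 h. […] Washed, then phosphor screen for 24 h. Regional DLU/mm² expressed as ratios to cerebellum as reference.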
# 5-HT1A receptors [5] = target: T2, 5-HT1A receptors (Mus musculus, UniProt Q64264); conditions: cited from earlier work; for Brain Uptake: initial, 1–2 min post-injection
# T2 sequence (Q64264 1-421): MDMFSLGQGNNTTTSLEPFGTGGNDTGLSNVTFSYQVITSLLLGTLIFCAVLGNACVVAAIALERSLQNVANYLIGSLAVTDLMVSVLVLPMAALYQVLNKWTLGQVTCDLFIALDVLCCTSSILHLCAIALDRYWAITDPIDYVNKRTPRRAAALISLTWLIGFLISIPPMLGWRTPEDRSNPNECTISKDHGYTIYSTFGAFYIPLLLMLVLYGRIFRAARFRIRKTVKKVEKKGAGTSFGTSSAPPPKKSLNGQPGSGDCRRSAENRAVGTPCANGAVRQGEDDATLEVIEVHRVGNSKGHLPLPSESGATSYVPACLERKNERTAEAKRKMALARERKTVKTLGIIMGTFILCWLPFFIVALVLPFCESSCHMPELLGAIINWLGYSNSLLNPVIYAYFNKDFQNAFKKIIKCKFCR
# 5-HT1A receptors [6] = target: T3, 5-HT1A receptors (Homo sapiens, UniProt P08908); experiment: In vitro autoradiography of 18F-Mefway, human postmortem hippocampus sections; assay type: binding
# T3 sequence (P08908 1-422): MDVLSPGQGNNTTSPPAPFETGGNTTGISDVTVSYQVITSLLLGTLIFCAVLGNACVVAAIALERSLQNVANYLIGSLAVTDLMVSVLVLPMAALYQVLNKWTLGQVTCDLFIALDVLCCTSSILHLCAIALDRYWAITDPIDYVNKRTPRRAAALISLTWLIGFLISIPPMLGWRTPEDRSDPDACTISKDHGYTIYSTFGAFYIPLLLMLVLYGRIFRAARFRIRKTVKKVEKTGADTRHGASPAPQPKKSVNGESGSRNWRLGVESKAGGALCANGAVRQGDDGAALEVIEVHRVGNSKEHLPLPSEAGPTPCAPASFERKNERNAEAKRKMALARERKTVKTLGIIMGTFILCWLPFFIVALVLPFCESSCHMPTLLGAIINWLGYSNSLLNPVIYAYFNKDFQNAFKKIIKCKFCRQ
# Procedure, shortened: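 Dog tissue: unfixed beagle brain (4.5–15.4 yr), stored at −80 °C, cut as 10 µm hemi-coronal slices with hippocampus and cortex. Human tissue: postmortem hippocampus (PMI 3.8–5.8 h), cut at 7 µm. Slices preincubated in 50 mM Tris-HCl pH 7.4 for 10 min at room temperature, then incubated with 37–185 kBq/mL tracer at 37 °C for 1 h. […] Two 1-min ice-cold buffer washes, then 24 h phosphor-screen exposure. Binding read as DLU/mm².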
# 5-HT2B = 5-HT2B (Homo sapiens, UniProt P41595); experiment: NIMH PDSP binding affinity, human cloned receptor
# Chain of 5-HT2B (P41595 whole entry): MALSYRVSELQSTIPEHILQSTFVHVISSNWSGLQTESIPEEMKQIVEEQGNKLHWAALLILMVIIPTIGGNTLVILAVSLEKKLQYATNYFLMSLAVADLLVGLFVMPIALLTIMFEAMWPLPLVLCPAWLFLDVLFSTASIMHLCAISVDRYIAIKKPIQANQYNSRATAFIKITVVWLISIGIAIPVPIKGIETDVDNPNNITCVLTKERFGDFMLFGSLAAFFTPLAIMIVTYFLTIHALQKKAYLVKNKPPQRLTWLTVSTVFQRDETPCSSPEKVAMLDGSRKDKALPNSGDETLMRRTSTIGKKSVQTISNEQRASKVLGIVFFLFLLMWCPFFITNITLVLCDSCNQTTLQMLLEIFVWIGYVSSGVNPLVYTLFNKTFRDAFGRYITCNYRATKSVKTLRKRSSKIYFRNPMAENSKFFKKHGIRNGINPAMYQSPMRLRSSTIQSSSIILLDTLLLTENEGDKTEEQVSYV
# 5-HT7 = 5-HT7 (Homo sapiens, UniProt P34969); experiment: NIMH PDSP binding affinity, human cloned receptor
# Chain of 5-HT7 (P34969 whole entry): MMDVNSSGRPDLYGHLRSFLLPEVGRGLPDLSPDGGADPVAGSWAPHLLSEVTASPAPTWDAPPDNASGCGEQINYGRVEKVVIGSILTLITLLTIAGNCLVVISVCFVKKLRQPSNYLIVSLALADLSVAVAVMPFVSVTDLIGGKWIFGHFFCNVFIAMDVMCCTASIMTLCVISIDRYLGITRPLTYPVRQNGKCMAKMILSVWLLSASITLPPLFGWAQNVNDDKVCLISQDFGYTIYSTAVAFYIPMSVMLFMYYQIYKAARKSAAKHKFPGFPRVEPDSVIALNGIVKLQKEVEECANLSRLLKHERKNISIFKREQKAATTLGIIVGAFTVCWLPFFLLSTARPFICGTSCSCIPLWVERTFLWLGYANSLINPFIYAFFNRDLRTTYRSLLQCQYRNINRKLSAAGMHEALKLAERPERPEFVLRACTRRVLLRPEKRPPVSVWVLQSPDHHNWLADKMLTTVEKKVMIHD
# α1B = α1B (Homo sapiens, UniProt P35368); experiment: NIMH PDSP binding affinity, human cloned receptor
# Chain of α1B (P35368 whole entry): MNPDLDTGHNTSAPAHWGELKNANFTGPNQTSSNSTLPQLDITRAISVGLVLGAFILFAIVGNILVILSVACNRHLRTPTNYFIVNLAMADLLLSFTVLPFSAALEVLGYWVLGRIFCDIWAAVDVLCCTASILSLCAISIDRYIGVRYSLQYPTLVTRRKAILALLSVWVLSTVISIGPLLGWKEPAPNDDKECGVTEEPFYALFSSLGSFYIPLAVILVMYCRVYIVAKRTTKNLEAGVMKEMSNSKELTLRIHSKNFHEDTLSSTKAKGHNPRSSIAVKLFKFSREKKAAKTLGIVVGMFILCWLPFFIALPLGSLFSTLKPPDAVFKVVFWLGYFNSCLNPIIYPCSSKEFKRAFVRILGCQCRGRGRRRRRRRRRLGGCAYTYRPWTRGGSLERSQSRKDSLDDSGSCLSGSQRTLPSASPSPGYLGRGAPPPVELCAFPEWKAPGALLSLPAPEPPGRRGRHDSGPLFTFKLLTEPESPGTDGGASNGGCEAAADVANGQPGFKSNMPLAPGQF
# 5-HT1A receptors [7] = target: T1, 5-HT1A receptors; conditions: 90 mins post-injection, cited from earlier work
# [8] = target: multidrug resistance 1 protein (MDR1; P-glycoprotein) (Homo sapiens, UniProt P08183); experiment: Multidrug resistance; assay type: biochemical; conditions: read-out: IC50 as potential substrate of MDR1 (P-glycoprotein)
# [9] = [5-HT1A affinity/other receptor affinity]×100, 5-HT1A 0.6 or 2.2 nM for WAY-100635, 0.9 nM for Mefway
# [10] = ref Saigal et al., 2013, listed as 18F-Mefway
# Chain of adrenergic α1D (P25100 whole entry): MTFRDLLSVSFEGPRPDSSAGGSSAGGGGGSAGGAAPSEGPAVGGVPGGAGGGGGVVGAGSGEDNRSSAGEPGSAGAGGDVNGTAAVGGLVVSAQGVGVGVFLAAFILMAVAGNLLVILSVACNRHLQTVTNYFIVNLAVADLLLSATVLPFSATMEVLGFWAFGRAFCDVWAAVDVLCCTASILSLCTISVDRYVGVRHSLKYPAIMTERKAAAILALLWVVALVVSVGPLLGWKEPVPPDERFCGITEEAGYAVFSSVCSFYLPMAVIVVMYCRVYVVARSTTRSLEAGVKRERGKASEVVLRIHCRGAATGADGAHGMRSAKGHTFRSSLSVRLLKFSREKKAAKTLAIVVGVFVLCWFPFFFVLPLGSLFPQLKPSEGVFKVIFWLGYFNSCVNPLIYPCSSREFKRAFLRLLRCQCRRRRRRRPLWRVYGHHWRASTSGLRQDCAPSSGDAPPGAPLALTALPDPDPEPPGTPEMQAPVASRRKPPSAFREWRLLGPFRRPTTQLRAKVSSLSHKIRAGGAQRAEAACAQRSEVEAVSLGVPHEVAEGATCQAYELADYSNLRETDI
compound,measurement,setting,value
COc1ccccc1N1CCN(CCN(C(=O)C2CCC(CF)CC2)c2ccccn2)CC1 (stereo not drawn) [Mefway],"% human 5HT1A Selectivity, α1D",adrenergic α1D; [9],1.58%
same,Ki,"adrenergic α1D; read-out: Binding affinity, Ki, α1D, human cloned receptor, PDSP",57 nM
same,Ki,D3 subtype,139 nM
same,Raphe ratio with respect to cerebellum,"5-HT1A receptors [1]; monkey, higher resolution P4 scanner, ref Wooten et al., 2011b",greater than 3
same,HP/CB PET ratio,"5-HT1A receptors [1]; monkey, 90 mins post-injection, ref Saigal et al., 2006, Wooten et al., 2011b",10 ^f
same,Raphe BPND,"5-HT1A receptors [1]; monkey, ref Wooten et al., 2011b",greater than 3
same,Raphe ratio with respect to cerebellum,"5-HT1A receptors [1]; monkeys, EXACT HR+ PET scanner, ref Saigal et al., 2006",approximately 2
same,Raphe to cerebellum ratio,"5-HT1A receptors [1]; monkeys, scanner not stated (abstract)",approximately 3
same,Free Fraction in plasma,[2],5% ^j
same,"% human 5HT1A Selectivity, α1A",adrenergic α1A; [9],1.29%
same,Ki,"adrenergic α1A; read-out: Binding affinity, Ki, α1A, human cloned receptor, PDSP",70 nM
same,"Binding affinity, Ki, 5-HT1A, rat brain homogenates",[3],subnanomolar affinity
same,Binding displaced in hippocampus and cortex,"5-HT1A receptors [4]; in the presence of 10 μM of WAY-100635, rat (all the species)",> 95%
same,"Ratio in cortical regions, autoradiography",5-HT1A receptors [4]; rats,> 10
same,"Ratio of hippocampus to cerebellum, autoradiography","5-HT1A receptors [4]; rats, brain slices incubated for one hr",30
same,"Ratio of raphe to cerebellum, autoradiography","5-HT1A receptors [4]; rats, horizontal sections",23
same,HP/CB PET ratio,"5-HT1A receptors [5]; 90 mins post-injection, may be underestimated, ref Saigal et al., 2013",3 ^g
same,Brain Uptake,5-HT1A receptors [5]; [10],5 %ID/cc
same,Brain Uptake,"5-HT1A receptors [5]; ref Saigal et al., 2013",5 ^g %ID/cc
same,"Ratio of hippocampus versus white matter, autoradiography",5-HT1A receptors [6]; human hippocampus sections,13
same,Binding displaced in hippocampus and cortex,"5-HT1A receptors [6]; in the presence of 10 μM of WAY-100635, human (all the species)",> 95%
same,"% human 5HT1A Selectivity, 5-HT2B",5-HT2B; [9],0.35%
same,Ki,"5-HT2B; read-out: Binding affinity, Ki, 5-HT2B, human cloned receptor, PDSP",260 nM
same,"% human 5HT1A Selectivity, 5-HT7",5-HT7; [9],0.30%
same,Ki,"5-HT7; read-out: Binding affinity, Ki, 5-HT7, human cloned receptor, PDSP",297 nM
same,"% human 5HT1A Selectivity, α1B",α1B; [9],0.18%
same,Ki,"α1B; read-out: Binding affinity, Ki, α1B, human cloned receptor, PDSP",505 nM
same,HP/CB PET ratio,5-HT1A receptors [7]; [10],10
same,HP/CB PET ratio,"5-HT1A receptors [7]; ref Saigal et al., 2013",10 ^g
same,IC50,[8],> 30000 nM
